Source: ChEMBL document CHEMBL4325910, “Design and synthesis of rosiglitazone-ferulic acid-nitric oxide donor trihybrids for improving glucose tolerance” (Eur J Med Chem, 2019)
Activity calls are given as the source filed them. The calls are words filed in the database; no cut-off is given here.

Key:
Platelet [1] = test: Antiplatelet activity in platelet rich plasma (unknown origin) assessed as inhibition of ADP-induced platelet aggregation at 4 mM relative to control; type: functional
Platelet [2] = test: Antiplatelet activity in platelet rich plasma (unknown origin) assessed as inhibition of arachidonic acid-induced platelet aggregation at 8 mM relative to control; type: functional
Platelet [3] = test: Antiplatelet activity in platelet rich plasma (unknown origin) assessed as inhibition of ADP-induced platelet aggregation at 8 mM relative to control; type: functional
Platelet [4] = test: Antiplatelet activity in platelet rich plasma (unknown origin) assessed as inhibition of ADP-induced platelet aggregation at 1 mM relative to control; type: functional
[5] = Toxicity in spontaneous db/db BKS.Cg-Dock7m +/+ Leprdb/J mouse assessed as reduction in serum hematocrit value at 27 umol/kg, po administered as daily dose via gavage treated for 18 days; type: organism-based; conditions: in vivo, 432 h
[6] = Metabolic stability in Sprague-Dawley rat plasma after 24 hrs by HPLC analysis
[7] = Metabolic stability in Sprague-Dawley rat plasma after 0.5 hrs by HPLC analysis; type: ADME, cell-free
Method in brief: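 Compound (100 μM final; 100 mM DMSO stock diluted 1:1000) was incubated in triplicate in SD rat plasma at 37 °C with shaking for 0–24 h. Acetonitrile (3 volumes) was added, samples centrifuged and supernatants run on HPLC. Gradient was ammonium acetate pH 3.5/acetonitrile, 1.0 mL/min, detection at 254 nm.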

Platelet [8] = test: Antiplatelet activity in platelet rich plasma (unknown origin) assessed as inhibition of arachidonic acid-induced platelet aggregation at 1 mM relative to control; type: functional
Platelet [9] = test: Antiplatelet activity in platelet rich plasma (unknown origin) assessed as inhibition of ADP-induced platelet aggregation at 0.4 mM relative to control; type: functional
Platelet [10] = test: Antiplatelet activity in platelet rich plasma (unknown origin) assessed as inhibition of arachidonic acid-induced platelet aggregation at 0.1 mM relative to control; type: functional
[11] = Metabolic stability in simulated intestinal fluid at pH 6.8 measured after 4 hrs by HPLC analysis; type: ADME; conditions: read-out: Stability
Method in brief: (§1)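 Gastric fluid was 1% pepsin in water, pH 1.5. Intestinal fluid was 1% trypsin with 0.68% KH2PO4, pH 6.8. Compound (100 mM DMSO stock) was diluted 1:1000 into each, in triplicate. Incubation was at 37 °C for 0, 2, 4, 6, 16 or 24 h. Acetonitrile (3 volumes) stopped it, then HPLC at 254 nm.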

[12] = Metabolic stability in simulated gastric fluid at pH 1.5 measured after 16 hrs by HPLC analysis; type: ADME; conditions: read-out: Stability; method in brief: as §1
3T3-L1 [13] = test: Induction of nitric oxide production in TNF-alpha-induced insulin resistant mouse 3T3L1 cells at 3 to 10 uM after 0.5 to 6 hrs in presence of nitric oxide scavenger C-PTIO by DAF-FM-2DA dye-based fluorescence assay; type: functional, cell-based
Method in brief: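 Insulin-resistant 3T3-L1 adipocytes (TNF-α 4 ng/mL, 4 days) were treated for varying times, with or without 20 μM C-PTIO. Vehicle was DMSO 0.1% or NaOH 10 μM. Cells were washed in KRP, loaded with 10 μM DAF-FM-2DA in pH 7.4 PBS at 37 °C for 30 min, and read at Ex/Em 485/515 nm. Three experiments.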

[14] = Metabolic stability in human liver microsomes after 0.5 hrs in presence of NADPH by HPLC analysis; type: ADME, Microsome; conditions: read-out: Stability
Method in brief: (§2)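 Compound (100 mM DMSO stock) was added in triplicate to 0.1 M phosphate buffer pH 7.4 with 3.3 mM MgCl2 and human liver microsomes, then preincubated 5 min at 37 °C. NADPH (1.3 mM stock) was added and incubation continued 0, 0.5, 1, 2 or 6 h. Acetonitrile quench, then HPLC at 254 nm.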

[15] = Toxicity in spontaneous db/db BKS.Cg-Dock7m +/+ Leprdb/J mouse assessed as body weight gain at 13.5 umol/kg, po administered as daily dose via gavage treated for 18 days measured post last dose (reference value: 5.6 +/- 2.1 g); type: organism-based; conditions: in vivo, 432 h
Platelet [16] = test: Antiplatelet activity in platelet rich plasma (unknown origin) assessed as inhibition of arachidonic acid-induced platelet aggregation at 0.4 mM relative to control; type: functional
[17] = Metabolic stability in simulated intestinal fluid at pH 6.8 measured after 2 hrs by HPLC analysis; type: ADME; conditions: read-out: Stability; method in brief: as §1
Platelet [18] = test: Antiplatelet activity in platelet rich plasma (unknown origin) assessed as inhibition of arachidonic acid-induced platelet aggregation at 0.2 mM relative to control; type: functional
Mus musculus [19] = test: Antidiabetic activity in spontaneous db/db BKS.Cg-Dock7m +/+ Leprdb/J mouse assessed as decrease in fasting blood glucose level at 10 to 20 mg/kg, po administered as daily dose via gavage for 18 days measured on day 9 post last dose by glucometric analysis; type: functional, organism-based
Method in brief: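 Male db/db mice (BKS.Cg-Dock7m +/+ Leprdb/J), 6 weeks old on purchase, randomized, n=8 per group. Dosed by gavage in 0.5% CMC-Na daily for 18 consecutive days. Vehicle-dosed db/db and C57BL/6 mice served as model and control. Fasting glucose was read by glucometer every three days. On day 12, after an overnight fast, 2 g/kg glucose was given orally. Blood glucose was read at 0–120 min and AUC calculated. Mean ± SEM.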

3T3-L1 [20] = test: Inhibition of ROS production in TNF-alpha-induced insulin resistant mouse 3T3L1 cells at 3 to 10 uM after 48 hrs by DCFH-DA dye-based fluorescence assay; type: functional, cell-based
Mus musculus [21] = test: Effect on lipid metabolism in spontaneous db/db BKS.Cg-Dock7m +/+ Leprdb/J mouse assessed as increase in serum HDL level at 27 umol/kg, po administered as daily dose via gavage for 18 days; type: functional, organism-based
Method in brief: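 db/db mice were gavaged daily for 18 days in 0.5% CMC-Na (n=8 per group), with a vehicle model group. On day 19, blood was collected and serum prepared by centrifugation. Serum triglyceride and HDL were then measured.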

[22] = Metabolic stability in human liver microsomes after 6 hrs in presence of NADPH by HPLC analysis; type: ADME, Microsome; conditions: read-out: Stability; method in brief: as §2
[23] = Metabolic stability in simulated intestinal fluid at pH 6.8 measured after 24 hrs by HPLC analysis; type: ADME; conditions: read-out: Stability; method in brief: as §1
Platelet [24] = test: Antiplatelet activity in platelet rich plasma (unknown origin) assessed as inhibition of ADP-induced platelet aggregation at 3.2 mM relative to control; type: functional
[25] = Metabolic stability in simulated gastric fluid at pH 1.5 measured after 24 hrs by HPLC analysis; type: ADME; conditions: read-out: Stability; method in brief: as §1
Platelet [26] = test: Antiplatelet activity in platelet rich plasma (unknown origin) assessed as inhibition of ADP-induced platelet aggregation at 0.8 mM relative to control; type: functional
Platelet [27] = test: Antiplatelet activity in platelet rich plasma (unknown origin) assessed as inhibition of ADP-induced platelet aggregation at 1.6 mM relative to control; type: functional
[28] = Toxicity in spontaneous db/db BKS.Cg-Dock7m +/+ Leprdb/J mouse assessed as reduction in serum hematocrit value at 13.5 to 27 umol/kg, po administered as daily dose via gavage treated for 18 days; type: organism-based; conditions: in vivo, 432 h
[29] = Metabolic stability in simulated intestinal fluid at pH 6.8 measured after 6 hrs by HPLC analysis; type: ADME; conditions: read-out: Stability; method in brief: as §1
[30] = Metabolic stability in human liver microsomes after 2 hrs in presence of NADPH by HPLC analysis; type: ADME, Microsome; conditions: read-out: Stability; method in brief: as §2

`CN(CCOc1ccc(CC2SC(=O)NC2=O)cc1)c1ccccn1` (stereo not given) [ROSIGLITAZONE] gave an inhibition at 4000 µM (Platelet [1]) of 43.1%, an inhibition at 8000 µM (Platelet [2]) of 54.4% and an inhibition at 8000 µM (Platelet [3]) of 64%. For the same compound, the inhibition at 1000 µM (Platelet [4]) was 6.1%, the Activity [5] was “Toxic” and the Stability [6] was 39%. The Stability [7] was 20% and the inhibition at 1000 µM (Platelet [8]) was 14.8%.

With `CCN(CC)/[N+]([O-])=N/OCOC(=O)/C=C/c1ccc(OC(=O)OCN2C(=O)SC(Cc3ccc(OCCN(C)c4ccccn4)cc3)C2=O)c(OC)c1` (stereo not given) the inhibition at 400 µM (Platelet [9]) was 18.8%, the inhibition at 100 µM (Platelet [10]) was 21.6% and the remaining at 4 h [11] was 96.9%. For the same compound, the remaining at 16 h [12] was 86.6%, the Activity (3T3-L1 [13]) was “inactive” and the remaining at 0.5 h [14] was 94.3%. The Activity [15] was 4 g, the inhibition at 400 µM (Platelet [16]) was 40.6% and the remaining at 2 h [17] was 97.7%. For the same compound, the inhibition at 200 µM (Platelet [18]) was 30.2%, the Activity (Mus musculus [19]) was “Active” and the inhibition (3T3-L1 [20]) was “Active”. For the same compound, the Activity (Mus musculus [21]) was “Active”, the remaining at 6 h [22] was 82% and the remaining at 24 h [23] was 75.5%. It also gave an inhibition at 3200 µM (Platelet [24]) of 57.3%, a remaining at 24 h [25] of 82.6% and an inhibition at 800 µM (Platelet [26]) of 26.2%. The inhibition at 1600 µM (Platelet [27]) was 47%, the Activity [28] was “Non-Toxic” and the remaining at 6 h [29] was 87.6%. The remaining at 2 h [30] was 85.3%.
